According to ChEMBL document CHEMBL1153485, “Synthesis and biological evaluation of novel 1-(4-methoxyphenethyl)-1H-benzimidazole-5-carboxylic acid derivatives and their precursors as antileukemic agents” (Bioorg Med Chem Lett, 2009):
Calls of active or inactive are those of the source. No cut-off for these calls is given here.

What was measured:
Type in all cases: functional, cell-based
[1] = tested on: K562; assay: Cytotoxicity against human K562 cells
Procedure, shortened: (§1)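 K562 and CEM cells; IC50 values calculated from both trypan blue counting and MTT assays.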

[2] = tested on: CCRF-CEM; assay: Cytotoxicity against human CEM cells; procedure, shortened: as §1
[3] = tested on: K562; assay: Cytotoxicity against human K562 cells at 100 uM within 48 hrs by trypan blue exclusion assay
Procedure, shortened: (§2)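 Leukemic cells treated with derivatives dissolved in DMSO at […]; DMSO-only cells at the amount used for the top concentration served as vehicle control. Viable cells counted by trypan blue at 24 h intervals until stationary phase.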

[4] = tested on: CCRF-CEM; assay: Cytotoxicity against human CEM cells at 100 uM within 48 hrs by trypan blue exclusion assay; procedure, shortened: as §2
[5] = tested on: K562; assay: Cytotoxicity against human K562 cells at 250 uM within 48 hrs by trypan blue exclusion assay; procedure, shortened: as §2
[6] = tested on: CCRF-CEM; assay: Cytotoxicity against human CEM cells at 250 uM within 48 hrs by trypan blue exclusion assay; procedure, shortened: as §2
[7] = tested on: K562; assay: Induction of apoptosis in human K562 cells assessed as DNA strand breakage at 100 uM after 72 hrs using ethidium bromide staining by agarose gel electrophoresis
[8] = tested on: K562; assay: Induction of cell cycle arrest at M phase in human K562 cells assessed as reduction in phosphorylated histone H3 level at 5 uM after 24 hrs by Western blot analysis
[9] = tested on: K562; assay: Induction of cell cycle arrest at M phase in human K562 cells assessed as reduction in phosphorylated histone H3 level at 10 uM after 24 hrs by Western blot analysis
[10] = tested on: K562; assay: Induction of cell cycle arrest in human K562 cells assessed as reduction in PCNA level at 5 to 10 uM after 24 hrs by Western blot analysis
[11] = tested on: K562; assay: Induction of cell cycle arrest at G2/M phase in human K562 cells assessed as down-regulation of cyclin B1 at 5 to 10 uM after 24 hrs by Western blot analysis
[12] = tested on: K562; assay: Induction of cell cycle arrest at S phase in human K562 cells assessed as down-regulation of CDK2 at 10 uM after 24 hrs by Western blot analysis
[13] = tested on: K562; assay: Induction of p21 activation in human K562 cells at 5 to 10 uM after 24 hrs by Western blot analysis
[14] = tested on: K562; assay: Induction of apoptosis in human K562 cells assessed as DNA strand breakage at 10 uM after 72 hrs using ethidium bromide staining by agarose gel electrophoresis
[15] = tested on: K562; assay: Induction of apoptosis in human K562 cells assessed as upregulation of BAD protein at 30 uM by SDS-PAGE; details: TDE = time-dependent effect
Procedure, shortened: (§3)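 K562 cells treated with […] compound for 12 and 24 h; DMSO-treated cells grown 24 h as vehicle control. Lysates separated by SDS-PAGE, transferred to PVDF, probed with specific primary and secondary antibodies for BAD, BCL2 and PARP.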

[16] = tested on: K562; assay: Induction of apoptosis in human K562 cells assessed as down-regulation of BCL2 protein at 30 uM after 12 hrs by SDS-PAGE; procedure, shortened: as §3
[17] = tested on: K562; assay: Induction of apoptosis in human K562 cells assessed as PARP cleavage at 30 uM after 12 hrs by SDS-PAGE; procedure, shortened: as §3
[18] = tested on: K562; assay: Cell cycle arrest in human K562 cells assessed as accumulation at S phase at 1 to 10 uM after 8 to 48 hrs by FACS analysis
Procedure, shortened: (§4)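 K562 cells treated with […] compound, analysed by FACS for cell cycle distribution; DMSO-treated cells as vehicle control.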

[19] = tested on: K562; assay: Cell cycle arrest in human K562 cells assessed as accumulation at G2/M phase at 1 to 10 uM after 8 to 48 hrs by FACS analysis; procedure, shortened: as §4

Structure (SMILES)	IC50 [1]	IC50 [2]	Activity [3]	Activity [4]	Activity [5]	Activity [6]	also measured
COc1ccc(CCn2c(-c3ccc(F)c([N+](=O)[O-])c3)nc3cc(C(=O)O)ccc32)cc1	135 µM	132 µM	–	–	–	–	–
COC(=O)c1ccc2c(c1)nc(-c1ccc(C(C)(C)C)cc1)n2CCc1ccc(OC)cc1	70 µM	68 µM	Active	Active	Active	Active	–
COc1ccc(CCn2c(-c3cccc(Br)c3)nc3cc(C(=O)O)ccc32)cc1	124 µM	120 µM	Active	Active	Active	Active	–
COC(=O)c1ccc2c(c1)nc(-c1ccc(Cl)cc1Cl)n2CCc1ccc(OC)cc1	> 250 µM	> 250 µM	–	–	–	–	–
COc1ccc(CCn2c(-c3ccc(Cl)cc3Cl)nc3cc(C(=O)O)ccc32)cc1	110 µM	102 µM	Active	Active	Active	Active	–
COc1ccc(CCn2c(-c3ccccc3F)nc3cc(C(=O)O)ccc32)cc1	240 µM	244 µM	–	–	–	–	–
COc1ccc(CCn2c(-c3ccccc3)nc3cc(C(=O)O)ccc32)cc1	> 250 µM	> 250 µM	–	–	–	–	–
COc1ccc(CCn2c(-c3ccc(C(C)(C)C)cc3)nc3cc(C(=O)O)ccc32)cc1	40 µM	42 µM	–	–	–	–	Activity [7]: Active
COC(=O)c1ccc2c(c1)nc(-c1ccccc1)n2CCc1ccc(OC)cc1	64 µM	65 µM	Active	Active	Active	Active	–
COC(=O)c1ccc2c(c1)nc(-c1ccc([N+](=O)[O-])cc1)n2CCc1ccc(OC)cc1	120 µM	122 µM	–	–	–	–	–
COC(=O)c1ccc2c(c1)nc(-c1cccc(OC)c1)n2CCc1ccc(OC)cc1	136 µM	138 µM	Active	Active	Active	Active	–
COC(=O)c1ccc2c(c1)nc(-c1ccc(F)c([N+](=O)[O-])c1)n2CCc1ccc(OC)cc1	3 µM	4 µM	Active	Active	Active	Active	Activity [8]: Active; Activity [9]: Active; Activity [10]: Active; Activity [11]: Active; Activity [12]: Active; Activity [13]: Active; Activity [14]: Active; Activity [15]: tde; Activity [16]: Active; Activity [17]: Active; Activity [18]: Active; Activity [19]: Active
COc1ccc(CCn2c(-c3ccc(F)c(N)c3)nc3cc(C(=O)O)ccc32)cc1	180 µM	182 µM	–	–	–	–	–
COC(=O)c1ccc2c(c1)nc(-c1c(F)cccc1F)n2CCc1ccc(OC)cc1	84 µM	85 µM	Active	Active	Active	Active	–
COc1ccc(CCn2c(-c3ccc(N)cc3)nc3cc(C(=O)O)ccc32)cc1	> 250 µM	> 250 µM	–	–	–	–	–
COc1ccc(CCn2c(-c3c(F)cccc3F)nc3cc(C(=O)O)ccc32)cc1	80 µM	85 µM	–	–	–	–	–
COC(=O)c1ccc2c(c1)nc(-c1ccccc1F)n2CCc1ccc(OC)cc1	56 µM	55 µM	Active	Active	Active	Active	Activity [7]: Active
COC(=O)c1ccc2c(c1)nc(-c1ccc(N)cc1)n2CCc1ccc(OC)cc1	180 µM	175 µM	–	–	–	–	–
COc1ccc(CCn2c(-c3cccc(OC)c3)nc3cc(C(=O)O)ccc32)cc1	200 µM	195 µM	–	–	–	–	–
COC(=O)c1ccc2c(c1)nc(-c1cccc(Br)c1)n2CCc1ccc(OC)cc1	> 250 µM	> 250 µM	–	–	–	–	–
COc1ccc(CCn2c(-c3ccc([N+](=O)[O-])cc3)nc3cc(C(=O)O)ccc32)cc1	250 µM	245 µM	–	–	–	–	–
COC(=O)c1ccc2c(c1)nc(-c1ccc(F)c(N)c1)n2CCc1ccc(OC)cc1	78 µM	75 µM	–	–	–	–	–
